From PubChem BioAssay
Shown are actives, neighbours in structure and some others; about 3.3% of the full set was active somewhere.
C2C12 statin = suppressors of simvastatin-induced myotoxicity in C2C12 myotubes. ATP luminescence, 48 h; scaled: DMSO 0, geranylgeraniol control 100. rescue of ATP level, % at 7.49 µM. 330,000 compounds, 0.78% hits. AID 602340;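 active = mean ATP rescue above about 67%, or every replicate alone reaching that limit, limit read from the data, passing the limit was not always enough; inconclusive = no clear call, values can overlap the other calls; inactive = mean under the limit and some replicate under it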;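 note: myotubes were challenged with 10 µM simvastatin during compound exposure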
Xi reactivation = reactivates the inactive X chromosome in mouse fibroblasts; activation, % at 7.58 µM; 360,000 compounds, 0.055% hits; XiGFP mouse fibroblasts, % GFP-positive cells imaging, 3 d; cells co-treated with 5-aza-dC sensitizer; scaled so ellipticine positive control = 100%;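 active = mean normalized replicate activation at least 10% and every replicate at or above 10%; inconclusive = only one of the two criteria met; inactive = mean below 10% and not all replicates reach 10%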;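 note: 0% = median of on-plate neutral control wells and 100% = ellipticine 6 µM median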
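System: XiGFP fibroblasts, SV40-immortalized. Medium: DMEM plus 5-aza-dC sensitizer. Doses: single point. Timing: 3 d treatment, 15 min room-temperature fixation. Control set: ellipticine 6 µM.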
DENV2 CPE = inhibitors of DENV2 cytopathic effect | 350,000 compounds, 1.7% hits | DENV2-infected cells, cytopathic effect rescue, plate reader | CPE inhibition, % at 9.99 µM; in the data active = CPE inhibition above about 20%, passing the limit was not always enough; inconclusive = no clear call, values can overlap the other calls; tested in BHK-21 cells;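 note: 0% = median of neutral control wells and 100% = median of positive control wells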
E-sel inducer = induces E-selectin expression in human endothelial cells; P16581; HUVEC E-selectin immunofluorescence imaging; normalized: neutral wells 0, TNF-alpha wells 100; activation, % at 7.58 µM; 260,000 compounds, 0.37% hits; AID 686992;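 active = mean E-selectin-positive cell signal at least 10% of the positive control, reached in at least 60% of replicates, without over 20% cell loss; inconclusive = no rule given, readout overlaps actives, possibly toxicity-flagged; inactive = the rest, including those meeting only one limit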
Target sequence (P16581 whole entry, looked up): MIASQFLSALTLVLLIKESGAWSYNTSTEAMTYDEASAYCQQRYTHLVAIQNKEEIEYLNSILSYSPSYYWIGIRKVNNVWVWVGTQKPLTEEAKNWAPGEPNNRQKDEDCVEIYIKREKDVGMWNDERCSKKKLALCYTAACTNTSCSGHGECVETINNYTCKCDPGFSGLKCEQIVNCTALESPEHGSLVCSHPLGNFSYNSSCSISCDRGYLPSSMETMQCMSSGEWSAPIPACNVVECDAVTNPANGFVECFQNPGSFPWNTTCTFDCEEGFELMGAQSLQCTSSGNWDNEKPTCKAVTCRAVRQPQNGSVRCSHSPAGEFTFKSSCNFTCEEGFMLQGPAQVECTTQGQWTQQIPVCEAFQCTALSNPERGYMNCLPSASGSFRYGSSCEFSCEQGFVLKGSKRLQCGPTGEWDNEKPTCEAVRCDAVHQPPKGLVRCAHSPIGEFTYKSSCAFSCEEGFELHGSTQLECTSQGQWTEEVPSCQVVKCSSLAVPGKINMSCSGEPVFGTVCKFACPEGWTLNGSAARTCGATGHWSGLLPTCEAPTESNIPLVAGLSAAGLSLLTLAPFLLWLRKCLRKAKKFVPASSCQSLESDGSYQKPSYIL
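Test system: HUVEC; input: 3,000 HUVEC/well; measured by: immunofluorescence imaging; read-out: % PE-positive cells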
FGF22 binding = FGF22 (human) thermal shift binding; AID 651658; recombinant FGF22 thermal shift, SYPRO orange fluorescence; percent of sucrose octasulfate shift, DMSO zero; 340,000 compounds, 1.5% hits; activity (Tm shift, normalised), % at 9.99 µM;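 active = mean Tm shift, scaled 0 neutral to 100 positive control, at about 1.3% or above, every replicate too, limit read from the data; inconclusive = no clear call, values can overlap the other calls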
PglD inh = inhibitors of Campylobacter jejuni PglD acetyltransferase; purified PglD enzyme, DTNB colorimetric CoA detection; inhibition, % at 12.5 µM; 360,000 compounds, 0.098% hits; in the data active = inhibition above about 16%, passing the limit was not always enough; inconclusive = no clear call, values can overlap the other calls
The depositor's hits bear a star; ? = inconclusive; . = not tested or not shown.

SMILES	C2C12 statin	Xi reactivation	DENV2 CPE	E-sel inducer	FGF22 binding	PglD inh
COc1ccc(CN2CCN(CCC(C)C)C(CCO)C2)cc1Cn1cccn1 (stereo not given)	.	0	12	.	42	.
COCC(=O)Nc1ccc2c(c1)C(=O)N(C)[C@@H]1CC[C@H](CC(=O)Nc3cn(C)nc3C)O[C@H]1CO2	13	0	-1	0	0	8
CCc1ccc2c(c1)C(=O)c1ccccc1C2=O	.	1	-1	.	43*	.
COc1ccc(S(=O)(=O)N(C)C[C@@H]2Oc3ccc(NS(=O)(=O)c4ccc(C)cc4)cc3C(=O)N([C@H](C)CO)C[C@H]2C)cc1	.	0	3	0	-1	.
COc1cc(CCC(=O)OCc2ccccc2C#N)cc(OC)c1OC	0	0	?	.	0	3
COC(=O)CSc1nc(C)c(C)c(C)c1C(N)=O	3	0	.	0	43*	.
CCNC(=S)N(CCN(C)C)Cc1cc2cc(OCC)ccc2[nH]c1=O	.	0	4	1	44*	.
O=C(N[C@H]1CC[C@H](CCNS(=O)(=O)c2ccccc2)O[C@H]1CO)c1cccnc1	2	-1	-7	-2	0	0
COc1ccc(S(=O)(=O)Nc2ccc3c(c2)C(=O)N([C@@H](C)CO)C[C@@H](C)[C@H](CN(C)S(=O)(=O)c2ccc(Cl)cc2)O3)cc1	0	0	85*	20	0	5
COc1ccccc1S(=O)(=O)N[C@H]1CC[C@@H](CCNC(=O)C2CC2)O[C@H]1CO	0	0	?	0	0	-1
Cc1cn(-c2ccccc2)c(C)c1/C=N\Nc1nc(N2CCOCC2)nc(N2CCOCC2)n1	-4	0	1	0	43*	.
COc1ccc(NC(=S)/N=C(\N)Nc2nc(C)c3ccc(C)cc3n2)cc1	-38	0	1	8	1	-5
CN1CCN(C(c2ccccc2)c2nnnn2Cc2ccccc2)CC1 (stereo not given)	141*	.	.	.	.	3
C[C@@H]1CCCCO[C@H](CN(C)S(=O)(=O)c2ccccc2)[C@@H](C)CN([C@H](C)CO)C(=O)c2cc(NC(=O)Nc3ccc4c(c3)OCO4)ccc2O1	.	0	91*	0	0	3
C[C@@H]1CN([C@H](C)CO)C(=O)c2cc(NC(=O)Nc3ccc(C(F)(F)F)cc3)ccc2O[C@@H]1CN(C)S(=O)(=O)c1ccccc1	-71	0	-6	8	1	.
COc1ccc(CN2CC3(C2)CN(C(=O)CN(C)C)[C@@H](CO)c2[nH]c4cc(OC)ccc4c23)cc1	.	0	-5	-1	0	.
Cc1c(/C=N/NC(=O)c2cccnc2)cc(C#N)n1C	.	0	-2	4	43*	.
Cc1cccc(OCCCC(=O)Nc2ccccc2C(F)(F)F)c1	97*	.	.	.	.	-3
C/C(=N\NC(=O)c1ccccc1)c1ccc2c(c1)OCO2	-1	.	.	.	.	-1
Cc1ccc(C)c(SCC(=O)OCC(=O)NCc2ccccc2)c1	1	0	10	.	44*	3
CCC(=O)Nc1ccc2c(c1)C(=O)N(C)C[C@H](OC)[C@@H](C)CN(C(=O)c1ccccn1)[C@H](C)CO2	2	0	.	0	0	1
C[C@@H]1CCCCO[C@@H](CN(C)C(=O)Nc2ccccc2)[C@H](C)CN([C@@H](C)CO)C(=O)c2cc(NS(C)(=O)=O)ccc2O1	.	0	43*	0	0	-1
Cc1cccc(NCCNc2cccc(C)c2)c1	113*	.	.	.	.	1
COc1ccc2c3c(n(C)c2c1)[C@@H](CO)N(Cc1ccncc1)CC31CCN(C(=O)C2CCCC2)CC1	.	0	13	0	0	.
CCCC12CN(C(=O)c3ccco3)CC(CCC)(CN(C(=O)c3ccco3)C1)C2=O	77*	0	0	.	0	3
SMILES	C2C12 statin	Xi reactivation	DENV2 CPE	E-sel inducer	FGF22 binding	PglD inh
NC(c1csc(NC(=O)Nc2cccc(Cl)c2)n1)C1CCCCC1 (stereo not given)	-10	0	112*	0	0	6
C[C@H]1CN([C@@H](C)CO)C(=O)c2cc(NC(=O)CCN3CCOCC3)ccc2O[C@H]1CN(C)Cc1ccc(Oc2ccccc2)cc1	41	-1	16	0	-1	1
COc1ccc(NC(=O)N(C)C[C@@H]2Oc3ccc(NC(=O)Nc4c(C)noc4C)cc3CC(=O)N([C@@H](C)CO)C[C@@H]2C)cc1	6	-1	-5	0	0	4
CNC(=S)N1N=C(c2ccc(C)cc2)CC1c1ccc(OC)cc1 (stereo not given)	-5	.	.	.	.	-1
Cc1noc(C)c1S(=O)(=O)Nc1ccc2c(c1)C(=O)N([C@H](C)CO)C[C@@H](C)[C@H](CN(C)Cc1ccc3c(c1)OCO3)O2	10	1	7	26*	1	0
COc1ccc(NC(=O)Nc2ccc3c(c2)C(=O)N([C@@H](C)CO)C[C@H](C)[C@H](CN(C)S(=O)(=O)c2ccc(C)cc2)OCCCC[C@H](C)O3)cc1	.	0	-4	0	0	0
COCCNC(=O)COc1ccc(C)cc1C(=O)c1cc(C#N)c(=O)n(C2CC2)c1	.	0	-6	.	44*	.
O=C1CCCN1CCc1cccc2ccccc12	12	0	-9	1	43*	-1
FC(F)(F)c1cc(CCN2CCNC[C@H]2Cc2cccc3ccccc23)cc(C(F)(F)F)c1	3	0	84*	0	0	4
COc1ccc(/C=N/NS(=O)(=O)c2ccccc2)cc1OC(=O)c1ccc(C)cc1	110*	.	.	.	.	3
O=C(CCn1c(=S)oc2ccccc21)Nc1ccccc1F	5	0	7	.	44*	0
Cn1c(SCc2nc3ccccc3c(=O)[nH]2)nc2ccccc21	.	0	-3	.	0	.
O=C(NCC1CC1)[C@@H]1[C@@H](CO)[C@@H]2Cn3c(ccc(-c4cccc(F)c4)c3=O)[C@@H]2N1CC1CC1	11	0	0	0	.	2
CC(C)NC(=O)N(C)C[C@H]1Oc2ncc(C#CC3CC3)cc2C(=O)N([C@@H](C)CO)C[C@@H]1C	6	1	-2	-1	0	-13
CCOC(=O)NC(=O)/C(N=Nc1ccc(C(F)(F)F)cc1)=C(\C)O	99*	0	-4	0	0	-1
C[C@H](CO)N1C[C@H](C)[C@@H](CN(C)C(=O)c2cnccn2)Oc2ncc(C#CCC3CCCC3)cc2C1=O	-3	0	36*	0	0	-2
